SENP1 inh – blocks the human SENP1 SUMO protease catalytic domain. Q9P0U3. recombinant SENP1 catalytic domain, CyPet-SUMO1-YPet FRET cleavage. inhibition, % at 10 µM. hit rate 0.21% among 360,000;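 active = inhibition at least 30% at 10 µM, raw YFP signal under a set limit, fluorescence ratio 0.5 to 1.5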
Target sequence (Q9P0U3 419-644 limits assumed): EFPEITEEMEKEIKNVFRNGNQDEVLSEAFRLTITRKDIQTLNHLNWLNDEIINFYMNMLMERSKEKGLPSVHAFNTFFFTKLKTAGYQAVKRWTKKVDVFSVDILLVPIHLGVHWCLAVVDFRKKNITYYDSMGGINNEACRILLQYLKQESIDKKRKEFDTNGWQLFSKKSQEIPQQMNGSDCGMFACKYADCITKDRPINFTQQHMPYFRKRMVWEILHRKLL
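Controls: no-enzyme wells low, DMSO-plus-enzyme wells high control. Test system: human recombinant His6-tagged SENP1 catalytic domain enzyme. Reagent: SFCypet-SUMO1-SFYpet FRET protein substrate, 25 nM final. Doses: one dose per compound, 10 µM, 0.5% DMSO. Detection: FRET, CFP and YFP emission. Timing: 50 min reaction at room temperature.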
NR3A LBD binder – modulates the human NR3A ligand-binding domain. hit rate 2.5% among 340,000. NR3A LBD differential scanning fluorimetry, Tm shift; 0% = protein alone, 100% = glycine-bound protein. Tm shift relative to glycine control, % at 25 µM;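 active = melting temperature shift of at least 10% of the positive control shift, at one fixed dose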
UCH37 DUB inh – human UCH37 deubiquitinating enzyme inhibition; Q9Y5K5; purified proteasome/UCH37, Ub-AMC cleavage fluorescence; inhibition, % (concentration not given with the values); hit rate 0.33% among 330,000; AID 588478;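 active = mean inhibition over replicate wells above about 20%, limit read from the data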
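System: Proteasome-associated human UCH37 deubiquitinase; Input: 0.15 nM proteasome in added enzyme buffer; Also added: Ub-AMC substrate from 1 µM stock; Incubation: 30 min compound-proteasome preincubation then 25 min substrate reaction, room temperature; Detection: fluorescence, ex 355 nm, em 460 nm; Read-out: % inhibition of Ub-AMC cleavage fluorescence; Benchmarks: no-proteasome and no-compound wells.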
ATG4B inhibitor – ATG4B (human) cysteine protease inhibition | Q9Y4P1 | AID 504462 | inhibition, % at 8.33 µM | hit rate 0.51% among 340,000 | ATG4B cleavage of LC3-PLA2, NBD-HPC fluorescence, 1 h; in the data active = inhibition above about 40%
Target sequence (Q9Y4P1 whole entry, looked up): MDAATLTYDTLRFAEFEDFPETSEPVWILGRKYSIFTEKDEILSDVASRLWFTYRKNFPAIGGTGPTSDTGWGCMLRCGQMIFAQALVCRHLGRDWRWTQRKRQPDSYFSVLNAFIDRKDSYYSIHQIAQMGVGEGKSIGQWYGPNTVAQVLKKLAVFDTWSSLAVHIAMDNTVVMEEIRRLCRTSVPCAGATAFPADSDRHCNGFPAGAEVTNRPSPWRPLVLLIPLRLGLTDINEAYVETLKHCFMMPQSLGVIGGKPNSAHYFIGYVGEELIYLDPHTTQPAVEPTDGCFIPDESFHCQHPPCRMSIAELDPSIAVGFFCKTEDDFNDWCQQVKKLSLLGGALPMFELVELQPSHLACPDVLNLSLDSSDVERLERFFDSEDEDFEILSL
NadD block – inhibitors of Staphylococcus aureus NadD; purified NadD enzyme, colorimetric absorbance read-out; inhibition, % at 20 µM; hit rate 0.78% among 360,000; in the data active = inhibition above about 26%
UCH37 reconfirm – confirmation of human UCH37 deubiquitinating enzyme inhibitors; shares compounds with UCH37 DUB inh; Proteasome-bound UCH37, Ub-AMC cleavage fluorescence; inhibition, % at 20 µM; hit rate 27% among 480; AID 624100;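 active = average inhibition over replicates above about 50%, so the earlier screening hit is confirmed, limit read from the data; inactive = the rest, counted as false positives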;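 also: based on cleavage rate fitted by regression over a 30 min kinetic read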
Of the large screens only hits and unclear results are named; the others gave an inactive call (follow-up assays come after a bar, where shown). Hits are enriched below; roughly 3.6% of the tested compounds scored in any of these assays.

C=CCNC(=O)CC(=O)NN=Cc1cccs1	none (no result: SENP1 inh, NR3A LBD binder, ATG4B inhibitor, NadD block)
COc1cc(C2C(C(=O)c3ccc(C)o3)=C(O)C(=O)N2c2cc(C)on2)ccc1O (configuration not stated)	UCH37 DUB inh 46 | UCH37 reconfirm inactive
CN(C)C=NC(=S)Nc1ccccc1	none (no result: SENP1 inh, NR3A LBD binder, ATG4B inhibitor, NadD block)
CCOc1ccc(C(CC)=NNC(=O)C2(C)CC2(Br)Br)cc1 (configuration not stated)	none (no result: SENP1 inh, NR3A LBD binder, ATG4B inhibitor, NadD block)
CCOC(=O)N1CCN(C2=C(NS(=O)(=O)c3ccc(NC(C)=O)cc3)C(=O)c3ccccc3C2=O)CC1	UCH37 DUB inh 30 | UCH37 reconfirm inactive
O=C1C=C(NCc2ccccc2)c2ccccc2C1=O	UCH37 DUB inh 53 | UCH37 reconfirm inactive
CC[C@]1(c2cccc(C)c2)C(=O)N(C(=O)OC)N1C(=O)OC	UCH37 DUB inh 35 | UCH37 reconfirm inactive
COc1ccc(O)c(C=NNS(=O)(=O)c2ccc(C)cc2)c1	none (no result: SENP1 inh, NR3A LBD binder, ATG4B inhibitor, NadD block)
CCN(CC)CCCNC1=C(Cl)C(=O)c2ccccc2C1=O	UCH37 DUB inh 27 | UCH37 reconfirm inactive
COc1ccc(C(=O)NN=Cc2ccc(OC)c(CSc3ccccn3)c2)cc1	none (no result: SENP1 inh, NR3A LBD binder, ATG4B inhibitor, NadD block)
Cn1c2ccccc2c(=O)c2cc(C#Cc3ccc(N)cc3)ccc21	none
O=C1C=C(Nc2ccccc2O)c2ccccc2C1=O	SENP1 inh 30, UCH37 DUB inh 81 | UCH37 reconfirm 85
N#C/C(=C\c1ccc(N2CCCCC2)o1)C(N)=O	UCH37 DUB inh 30 | UCH37 reconfirm inactive
CCCC1C2C(=O)N(c3ccccc3)C(=O)C2ON1c1ccccc1 (configuration not stated)	none
Cc1ccc(NC2=CC(=O)C(=O)c3ccccc32)c(C)c1	UCH37 DUB inh 36 | UCH37 reconfirm inactive
CNC(=S)NNC(=O)c1cc(-c2cccnc2)nc2ccccc12	none
Cc1ccc(NC(=O)c2ccc3c(c2)OCCO3)cc1	none
CC(=NNC(=O)CCCOc1ccc(Cl)cc1C)c1ccc(C)o1	none (no result: SENP1 inh, NR3A LBD binder, ATG4B inhibitor, NadD block)
CC(CC(=O)NCc1ccccc1Cl)=NNC(=O)c1ccccn1	none (no result: SENP1 inh, NR3A LBD binder, ATG4B inhibitor, NadD block)
CCOC(=O)c1sc(=S)n(CC)c1N	UCH37 DUB inh 52 | UCH37 reconfirm inactive
Cc1ccc(SCCC(=O)NN=Cc2cccnc2)cc1	none (no result: SENP1 inh, NR3A LBD binder, ATG4B inhibitor, NadD block)
O=C(O)c1cccc(CN2C(=O)S/C(=C/c3ccccc3[N+](=O)[O-])C2=O)c1	UCH37 DUB inh 80 | UCH37 reconfirm inactive
O=C(NCc1ccccn1)c1cc(-c2ccccc2)nc2ccccc12	none
C=CCN1C(=O)/C(=C/c2cccs2)SC1=NS(=O)(=O)c1ccc(F)cc1	none (no result: SENP1 inh, NR3A LBD binder, ATG4B inhibitor, NadD block)
O=C(CSC(=S)N1CCCCC1)c1ccccc1	UCH37 DUB inh 39 | UCH37 reconfirm inactive
O=C1S/C(=C\c2ccc(O)c([N+](=O)[O-])c2)C(=O)N1Cc1cccc([N+](=O)[O-])c1	none (no result: UCH37 DUB inh)
CCOC(=O)/C=C(\C)Sc1cc(O)c2ccccc2c1O	UCH37 DUB inh 81 | UCH37 reconfirm 82
CCNC(=S)NNC(=O)c1cc(-c2ccc(OCC)cc2)nc2ccccc12	none
O=C1C(Cl)=C(NCCc2ccccc2)C(=O)c2ccccc21	UCH37 DUB inh 76 | UCH37 reconfirm 87
O=C(O)c1cccc(NC2=C(Cl)C(=O)c3ccccc3C2=O)c1	UCH37 DUB inh 46 | UCH37 reconfirm inactive
CCC(=O)N(C1=C(NC)C(=O)c2ccccc2C1=O)C(C)C	UCH37 DUB inh 33 | UCH37 reconfirm inactive
CC(=O)Nc1ccc(C(=O)NN=C(C)CC(=O)Nc2ccc(OCc3ccccc3)cc2)cc1	none (no result: SENP1 inh, NR3A LBD binder, ATG4B inhibitor, NadD block)
O=C1C=C(Nc2ccc(F)cc2)c2ccccc2C1=O	UCH37 DUB inh 57 | UCH37 reconfirm inactive
Cc1ccc(NC(=O)CSc2nnc3c(n2)[nH]c2ccccc23)cc1	none
CNC1=C(N(C(C)=O)c2ccc(Br)cc2)C(=O)c2ccccc2C1=O	UCH37 DUB inh 51 | UCH37 reconfirm 74
CN(C)/C=C1/NC(=S)NC1=O	UCH37 DUB inh 27 | UCH37 reconfirm inactive
CCCCCc1ccc(OCCCC[n+]2ccc(C)cc2)c(CCCCC)c1	UCH37 DUB inh 29 | UCH37 reconfirm inactive
CCOC(=O)c1c2c(n(C)c1C)C(=O)C(=O)c1ccc(Br)cc1-2	UCH37 DUB inh 56 | UCH37 reconfirm 70
Cn1cnc([N+](=O)[O-])c1Nc1ccc(O)cc1	UCH37 DUB inh 52 | UCH37 reconfirm inactive
CC(CC(=O)Nc1ccccc1C(F)(F)F)=NNC(=O)c1cnccn1	none (no result: SENP1 inh, NR3A LBD binder, ATG4B inhibitor, NadD block)
CCOc1ccc(C2/C(=C(\O)c3cccc(OC)c3)C(=O)C(=O)N2c2cc(C)on2)cc1OC (configuration not stated)	UCH37 DUB inh 49 | UCH37 reconfirm inactive
O=C(NC(=S)Nc1ccc(Oc2ccc(Cl)cc2)cc1)c1ccccc1	UCH37 DUB inh 47 | UCH37 reconfirm inactive
C[C@@H]1CC[C@]2(C(=O)O)CC[C@]3(C)C(=CCC4[C@@]5(C)CC[C@H](O)[C@@](C)(C(=O)O)C5CC[C@]43C)C2[C@]1(C)O (some centres not stated)	none
Cc1ccc(SC2=C(Sc3ccc(C)cc3)C(=O)c3ccccc3C2=O)cc1	UCH37 DUB inh 52 | UCH37 reconfirm inactive
O=C(CON=Cc1c(Cl)cccc1Cl)NNC(=O)c1ccc(Cl)cc1	none (no result: SENP1 inh, NR3A LBD binder, ATG4B inhibitor, NadD block)
NC1=C(Br)C(=O)c2ccccc2C1=O	UCH37 DUB inh 34 | UCH37 reconfirm inactive

Screens (PubChem BioAssay)
